# Laboratory results published in PubChem BioAssay AID492988 (Johns Hopkins Ion Channel Center, 2010).
# Records with an inconclusive call do not appear. Active and inactive are the calls of the source.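 The calls were made as follows: active = duplicate-averaged calcium signal falling below the mean of the agonist-only control wells less 5 SD; inactive = the rest, inconclusive results apart.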
# System: Transient receptor potential cation channel subfamily C member 4 (TRPC4beta), mouse
# Test: TRPC4 channel inhibitors, SAR follow-up, cell-based, HEK293 TRPC4beta/mu-opioid, Fluo-4 calcium flux, single concentration (AID 492988)
# Settings: DAMGO-evoked Fluo4 calcium flux, at 10 µM, active compounds read high
# How it was run: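 Material: HEK293 cells stably expressing TRPC4beta plus mu-opioid receptor | Reagent: DAMGO mu-opioid agonist, submaximal dose then ECmax dose | Doses: Single concentration per test compound | Times: Compound 110 s, submaximal DAMGO 110 s | Detection: Fluo4 calcium-sensitive dye fluorescence, calcium flux | Measure: Peak-minus-trough fluorescence over baseline, integrated ratio, mean % inhibition | Replicates: Duplicates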
row,inhibition,Compound
1,44.1%,Cc1ccnc(N2CCCC2)c1
2,-10.6% (inactive),FC(F)(F)c1cc(N2CCCC2)nc2ccccc12
3,90%,Cc1cc(N2CCCCC2)nc2ccccc12
4,38.2% (inactive),Cc1ccnc(N2CCCCC2)n1
5,72.9%,Cc1cc(N2CCCCC2)nc2ccc(F)cc12
6,-82.8% (inactive),COc1ccc(N2CCN(c3cc(C)c4ccccc4n3)CC2)cc1
7,63%,Cc1cc(N2CCOc3ccccc32)nc2ccccc12
8,29.5% (inactive),Cc1cc(N2CCN(c3ccncc3)CC2)nc2ccccc12
9,32.4% (inactive),Cc1cc(N2CC(C)CC(C)C2)nc2ccccc12 (centres undefined)
10,84.9%,Cc1cc(N2CCCC2)nc2ccccc12
11,90%,Cc1cc(N2CCC[C@@H]2C)nc2ccccc12
12,42% (inactive),Cc1cc(N2CCN(c3ccccc3C#N)CC2)nc2ccccc12
13,11.7% (inactive),Cc1cc(N2CCC(N3CCOCC3)CC2)nc2ccccc12
14,93%,Cc1ccc2nc(N3CCCC3)cc(C)c2c1
15,46.4%,Cc1cc(N2CCCCC2)nc2c(C)cccc12
16,91.6%,Cc1cc(N2CCC(C)CC2)nc2ccccc12

row,inhibition,Compound
1,42.6%,Cc1cc(N2CCOCC2)nc2ccccc12
2,70.1%,Cc1cc(N2CCCC2)nc2c(C)cccc12
3,61.2%,CCN(CC)c1cc(C)c2ccccc2n1
4,38% (inactive),Cc1ccnc(N2CCCC2)n1
5,6.42% (inactive),Cc1cc(N2CCN(c3ncccn3)CC2)nc2ccccc12
6,72.2%,COc1ccccc1N1CCN(c2cc(C)c3ccccc3n2)CC1
7,79.9%,c1ccc(-c2cc(N3CCCC3)nc3ccccc23)cc1
8,24.5% (inactive),COCCN(C)c1cc(C)c2ccccc2n1
9,-249% (inactive),Cc1cc(N(C)CCN(C)C)nc2ccccc12
10,91.3%,Cc1cc(N2CCCC2)nc2ccc(F)cc12
11,91.5%,CCc1ccc2nc(N3CCCC3)cc(C)c2c1
12,55.9%,c1ccc(-c2cc(N3CCCCC3)nc3ccccc23)cc1
13,39.7% (inactive),FC(F)(F)c1cc(N2CCCCC2)nc2ccccc12
14,-51.3% (inactive),Cc1cc(N2CCN(CC3CCCO3)CC2)nc2ccccc12 (centres undefined)
15,50.8%,Cc1ccnc(N2CCCCC2)c1
16,69.3%,Cc1cc(N2CCCC(O)C2)nc2ccccc12 (centres undefined)

row,Compound,inhibition
1,Cc1cc(N2CCNCC2)nc2ccccc12,-292% (inactive)
2,Cc1cc(N2CCN(C)CC2)nc2ccccc12,-157% (inactive)
